Assay results of several laboratories.
Compare with care: the assays were run in different laboratories.
Tumor necrosis factor receptor superfamily member 9: Tumor necrosis factor receptor superfamily member 9 (Homo sapiens, UniProt Q07011)
CYP2D6: Cytochrome P450 2D6 (CYP2D6, Homo sapiens, UniProt P10635)
PPARA: Peroxisome proliferator-activated receptor alpha (PPARA, Homo sapiens, UniProt Q07869)
gag-pol integrase: Gag-Pol polyprotein, integrase (gag-pol, Human immunodeficiency virus 1, UniProt P12497)

CCCC[C@@H]1NC(=O)[C@H](Cc2ccc(O)cc2)NC(=O)[C@@H]2CCCN2C(=O)[C@H](CC(=O)O)NC(=O)[C@H](C)NC(=O)[C@H](Cc2ccccc2)NC(=O)[C@@H]2CSCCC(=O)N3CN(CN(C3)C(=O)CCSC[C@@H](C(=O)N[C@@H](C)C(N)=O)NC1=O)C(=O)CCSC[C@H](NC(C)=O)C(=O)N[C@@H](CC(C)(C)C)C(=O)N1CCC[C@H]1C(=O)N[C@@H](CCC(=O)O)C(=O)N[C@H](CCCCNC(=O)CCc1cn(CCOCCOCCOCCOCCOCCC(=O)N[C@H]3CSCCC(=O)N4CN5CN(C4)C(=O)CCSC[C@H](NC(=O)[C@@H](CCC(=O)O)NC(=O)[C@H](Cc4cccc6ccccc46)NC(=O)[C@@H]4CCCN4C3=O)C(=O)N[C@@H](CC(C)C)C(=O)N[C@@H](CCCCNC(=N)N)C(=O)N[C@@H](CC(=O)O)C(=O)N[C@@H](Cc3c[nH]c4ccccc34)C(=O)N[C@@H](CO)C(=O)N[C@@H]([C@@H](C)O)C(=O)N3CCC[C@H]3C(=O)N3C[C@H](O)C[C@H]3C(=O)N[C@@H](Cc3c[nH]c4ccccc34)C(=O)N[C@H](C(N)=O)CSCCC5=O)nn1)C(=O)N1CCC[C@H]1C(=O)N[C@@H](Cc1ccc(O)cc1)C(=O)N2 — Kd (Tumor necrosis factor receptor superfamily member 9; binding, SPR): 0.0084 µM
Clc1ccc(N2CCN(Cc3c[nH]c4ncccc34)CC2)cc1 — Ki (D(2) dopamine receptor (Drd2, Rattus norvegicus, UniProt P61169); ligand displacement, radioligand; cell membranes): 0.656 µM
[Cd+2] — Ki (Protein phosphatase 1A (PPM1A, Homo sapiens, UniProt P35813, D239A); enzyme activity, inhibitor, absorbance; pH 8): 5.22 µM
Cc1c(C2(c3ccc(C(F)(F)F)nc3)CC2)c[nH]c1C(=O)NC(C)c1c[nH]cn1 (stereo not shown) — IC50 (CYP2D6; enzyme activity, inhibitor; human, liver microsomes): 0.32 µM
O=C(Cc1ccccc1)N[C@H](C(=O)O)[C@@H]1N=C(C(=O)O)C(CSC(C(=O)O)c2ccccc2)CS1 (stereo partly shown) — IC50 (Metallo-beta-lactamase VIM-2 (VIM-2, Escherichia coli, UniProt Q5U7L7); enzyme activity, inhibitor, absorbance): 65.6 µM
CC[C@H](C)[C@H](NC(=O)[C@H](CCCNC(=N)N)NC(=O)[C@H](CC(C)C)NC(=O)[C@@H](N)Cc1ccccc1)C(=O)N[C@@H](CCCNC(=N)N)C(=O)N1CCC[C@H]1C(=O)N[C@@H](CCCCN)C(=O)O — Ki (Alpha-1B adrenergic receptor (ADRA1B, Homo sapiens, UniProt P35368); cell-free assay, radioligand): 6.9 µM
c1ccc(-c2c[nH]c3ncnc(N4CCOCC4)c23)cc1 — IC50 (Serine/threonine-protein kinase 4 (STK4, Homo sapiens, UniProt Q13043); enzyme activity, inhibitor, ADP detection): 0.035 µM
CC(=O)N[C@@H](CC(C)C)C(=O)N[C@@H](CC(C)C)C(=O)N[C@@H](CC(C)C)C(=O)N[C@@H](CCCN=C(N)N)C(=O)N[C@H](C(=O)N[C@@H](CCCCN)C(=O)N[C@@H](CCCN=C(N)N)C(N)=O)C(C)C — Ki (Neuroendocrine convertase 2 (Homo sapiens, UniProt P16519); enzyme activity, inhibitor): 0.5 µM
CCCC[C@@H]1NC(=O)[C@H](Cc2ccc(O)cc2)NC(=O)[C@@H]2CCCN2C(=O)[C@H](CC(=O)O)NC(=O)[C@H](C)NC(=O)[C@H](Cc2ccccc2)NC(=O)[C@@H]2CSCCC(=O)N3CN(CN(C3)C(=O)CCSC[C@@H](C(=O)N[C@@H](C)C(N)=O)NC1=O)C(=O)CCSC[C@H](NC(C)=O)C(=O)N[C@@H](CC(C)(C)C)C(=O)N1CCC[C@H]1C(=O)N[C@@H](CCC(=O)O)C(=O)N[C@H](CCCCNC(=O)CCc1cn(CCOCCOCCOCCOCCOCCC(=O)NCCCC[C@H]3NC(=O)[C@H](Cc4cccc5ccccc45)NC(=O)[C@@H]4CCCN4C(=O)[C@@H](NC(C)=O)CSCCC(=O)N4CN5CN(C4)C(=O)CCSC[C@H](NC3=O)C(=O)N[C@@H](CCSC)C(=O)N[C@@H](CCCCNC(=N)N)C(=O)N[C@@H](Cc3c[nH]cn3)C(=O)N[C@@H](Cc3c[nH]c4ccccc34)C(=O)N[C@@H](CO)C(=O)N[C@@H]([C@@H](C)O)C(=O)N3CCC[C@H]3C(=O)N3C[C@H](O)C[C@H]3C(=O)N[C@@H](Cc3c[nH]c4ccccc34)C(=O)N[C@H](C(N)=O)CSCCC5=O)nn1)C(=O)N1CCC[C@H]1C(=O)N[C@@H](Cc1ccc(O)cc1)C(=O)N2 — Kd (Tumor necrosis factor receptor superfamily member 9; binding, SPR): 0.0032 µM
O=C(O)CCC(c1ccccc1)(c1ccccc1)c1ccccc1 — IC50 (Kinesin-like protein KIF11 (KIF11, Homo sapiens, UniProt P52732); ATPase activity, inhibitor): > 28 µM
O=C(O)c1cc[c]([Hg][Cl])cc1 — IC50 (Beta-lactamase TEM (bla, Escherichia coli, UniProt P62593); enzyme activity, inhibitor): > 30 µM
O=S(=O)(O)C(F)(F)C(F)(F)OC(F)(C(F)(F)F)C(F)(F)OC(F)C(F)(F)F (stereo not shown) — EC50 (PPARA; reporter gene, agonist, luciferase): 24 µM
O=C(O)[C@H](Cc1ccccc1)NC(=O)C1(c2ccc3ccccc3c2)CCN(Cc2ccccc2)CC1 — IC50 (gag-pol integrase; enzyme activity, inhibitor, TR-FRET): 353 µM
CCCC[C@@H]1NC(=O)[C@H](Cc2ccc(O)cc2)NC(=O)[C@@H]2CCCN2C(=O)[C@H](CC(=O)O)NC(=O)[C@H](C)NC(=O)[C@H](Cc2ccccc2)NC(=O)[C@@H]2CSCCC(=O)N3CN(CN(C3)C(=O)CCSC[C@@H](C(=O)N[C@@H](CNC(=O)CCOCCOCCOCCOCCOCCn3cc(CCC(=O)N[C@H]4CSCCC(=O)N5CN6CN(C5)C(=O)CCSC[C@H](NC(=O)[C@@H](CC(=O)O)NC(=O)[C@H](Cc5cccc7ccccc57)NC(=O)[C@@H]5CCCN5C4=O)C(=O)N[C@@H](CCSC)C(=O)N[C@@H](CCCCNC(=N)N)C(=O)N[C@@H](CC(=O)O)C(=O)N[C@@H](Cc4c[nH]c5ccccc45)C(=O)N[C@@H](CO)C(=O)N[C@@H]([C@@H](C)O)C(=O)N4CCC[C@H]4C(=O)N4C[C@H](O)C[C@H]4C(=O)N[C@@H](Cc4c[nH]c5ccccc45)C(=O)N[C@H](C(N)=O)CSCCC6=O)nn3)C(N)=O)NC1=O)C(=O)CCSC[C@H](NC(C)=O)C(=O)N[C@@H](CC(C)(C)C)C(=O)N1CCC[C@H]1C(=O)N[C@@H](CCC(=O)O)C(=O)N[C@H](C)C(=O)N1CCC[C@H]1C(=O)N[C@@H](Cc1ccc(O)cc1)C(=O)N2 — Kd (Tumor necrosis factor receptor superfamily member 9; binding, SPR): 0.0034 µM
Cc1cc(SCc2sc(-c3ccc(C(F)(F)F)c(F)c3)nc2C)ccc1OCC(=O)O — EC50 (PPARA; reporter gene, agonist, luciferase): 1.3 µM
O=C(O)[C@H](Cc1ccc2ccccc2c1)NC(=O)C1(c2ccc(F)cc2)CCN(CCC(F)(F)F)CC1 — IC50 (gag-pol integrase; enzyme activity, inhibitor, TR-FRET): 206 µM
O=S(=O)(O)C(F)(F)C(F)(F)C(F)(F)C(F)(F)C(F)(F)C(F)(F)C(F)(F)C(F)(F)F — EC50 (PPARA; reporter gene, agonist, luciferase): 24 µM
O=C(O)[C@H](Cc1ccc2ccccc2c1)NC(=O)C1(c2ccc3ccccc3c2)CCN(CCC(F)(F)F)CC1 — IC50 (gag-pol integrase; enzyme activity, inhibitor, TR-FRET): 180 µM
Cc1c(C2(c3ccc(C(F)(F)F)nc3)CC2)c[nH]c1C(=O)NC(C)c1nc[nH]n1 (stereo not shown) — IC50 (CYP2D6; enzyme activity, inhibitor; human, liver microsomes): 17 µM
CCCC[C@@H]1NC(=O)[C@H](Cc2ccc(O)cc2)NC(=O)[C@@H]2CCCN2C(=O)[C@H](CC(=O)O)NC(=O)[C@H](C)NC(=O)[C@H](Cc2ccccc2)NC(=O)[C@@H]2CSCCC(=O)N3CN(CN(C3)C(=O)CCSC[C@@H](C(=O)N[C@@H](C)C(N)=O)NC1=O)C(=O)CCSC[C@H](NC(C)=O)C(=O)N[C@@H](CC(C)(C)C)C(=O)N1CCC[C@H]1C(=O)N[C@@H](CCC(=O)O)C(=O)N[C@H](CCCCNC(=O)CCc1cn(CCOCCOCCOCCOCCOCCC(=O)NCCCC[C@H]3NC(=O)[C@H](Cc4cccc5ccccc45)NC(=O)[C@@H]4CCCN4C(=O)CCSCCC(=O)N4CN5CN(C4)C(=O)CCSC[C@H](NC3=O)C(=O)N[C@@H](CCSC)C(=O)N[C@@H](CCCCNC(=N)N)C(=O)N[C@@H](CC(=O)O)C(=O)N[C@@H](Cc3c[nH]c4ccccc34)C(=O)N[C@@H](CO)C(=O)N[C@@H]([C@@H](C)O)C(=O)N3CCC[C@H]3C(=O)N3C[C@H](O)C[C@H]3C(=O)N[C@@H](Cc3c[nH]c4ccccc34)C(=O)N[C@H](C(N)=O)CSCCC5=O)nn1)C(=O)N1CCC[C@H]1C(=O)N[C@@H](Cc1ccc(O)cc1)C(=O)N2 — Kd (Tumor necrosis factor receptor superfamily member 9; binding, SPR): 0.0032 µM
O=S(=O)(O)C(F)(F)C(F)(F)C(F)(F)C(F)(F)C(F)(F)C(F)(F)F — EC50 (PPARA; reporter gene, agonist, luciferase): 61 µM
CC(C)C[C@H](NC(=O)[C@H](Cc1ccccc1)NC(=O)[C@H](Cc1ccc(O)cc1)NC(=O)CNC(=O)[C@H](CCCCN)NC(=O)[C@H](CO)NC(=O)[C@H](CCC(N)=O)NC(=O)CNC(=O)[C@@H](NC(=O)[C@H](CO)NC(=O)[C@@H]1CCCN1C(=O)[C@H](CO)NC(=O)[C@H](CCC(N)=O)NC(=O)[C@H](Cc1ccc(O)cc1)NC(=O)[C@H](CCC(=O)O)NC(=O)[C@H](C)NC(=O)[C@H](CCCCN)NC(=O)[C@@H](N)Cc1ccccc1)C(C)C)C(=O)N[C@@H](Cc1ccccc1)C(=O)N[C@@H](CCCNC(=N)N)C(=O)N1CCC[C@H]1C(=O)N[C@@H](CCCNC(=N)N)C(=O)N[C@@H](CC(N)=O)C(N)=O — EC50 (Neuromedin-U receptor 2 (NMUR2, Homo sapiens, UniProt Q9GZQ4); inositol phosphate, agonist): 0.00024 µM
